Key:
Rattus norvegicus [1] = assay: Mean Chlorine excretion in rats when compound administered at 2.5 mg/kg po and vehicle dosed at 9.28 umol/kg; type: ADME, organism-based; parameters: dose 2.5 mg/kg, route oral; details: in vivo
Procedure, shortened: (§1)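 Male Sprague-Dawley rats (HC/CFY, 175-200 g), no food or water for 18 h before and during the test. Single gavage dose (2.5-160 mg/kg; vehicle 1% carboxymethyl cellulose/0.1% Tween 80, 0.5 mL/100 g bw), then distilled water 2.5 mL/100 g bw po. Individual metabolic cages, 6 h urine. K+ by flame photometry, Cl- colorimetric, as mequiv/6 h/kg bw; unpaired Student t-test vs control.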

Rattus norvegicus [2] = assay: Mean potassium excretion in rats when compound administered at 0 mg/kg po and vehicle dosed at 0 umol/kg; type: ADME, organism-based; parameters: dose 0 mg/kg, route oral; details: in vivo; procedure, shortened: as §1
[3] = Acute toxicity in mice when given po; type: organism-based; details: mouse, in vivo, read-out: DL50 (the source's name)
Procedure, shortened: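 Male Swiss mice (SPF, HC/CFLP strain, 20–25 g), oral dosing; mortality followed over 15 days; LD50 derived by the Litchfield and Wilcoxon method.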

Rattus norvegicus [4] = assay: Volume of urine 3h after the compound was administered 100 mg/kg po in rat; type: ADME, organism-based; parameters: dose 100 mg/kg, route oral; details: in vivo
Procedure, shortened: (§2)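 Onset/duration protocol: male Sprague-Dawley rats (HC/CFY, 175-200 g), food and water withdrawn for 18 h before and during the test. Single gavage dose in 1% carboxymethyl cellulose/0.1% Tween 80 (0.5 mL/100 g bw), then distilled water load (2.5 mL/100 g bw po). Two rats per metabolic cage, six pairs per group. Urine collected at 0-1, 1-2, 2-3, 3-4 and 4-6 h; Na+ by flame photometry. Vehicle controls; nonpaired Student t-test.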

Rattus norvegicus [5] = assay: Mean potassium excretion in rats when compound administered at 2.5 mg/kg po and vehicle dosed at 9.28 umol/kg; type: ADME, organism-based; parameters: dose 2.5 mg/kg, route oral; details: in vivo; procedure, shortened: as §1
Rattus norvegicus [6] = species on record: Rattus norvegicus; assay: Mean sodium excretion in rats (Control/Drug treatment value); value 0.35/2.88; type: ADME, organism-based; details: in vivo
Rattus norvegicus [7] = species on record: Rattus norvegicus; assay: Dose required to produce increase in 200 % in urine production vs control groups; type: functional
Procedure, shortened: (§3)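 Male Sprague-Dawley rats (HC/CFY, 175-200 g), fasted and water-deprived 18 h before and during the test. Compound dosed by gavage in 1% carboxymethyl cellulose/0.1% Tween 80, then water load 2.5 mL/100 g bw po. Urine collected 6 h in metabolic cages; Na+ by flame photometry. Effective doses vs vehicle controls derived by linear regression of dose-response data.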

Rattus norvegicus [8] = assay: Mean urinary output in rats when compound administered at 160 mg/kg po and vehicle dosed at 594.07 umol/kg; type: ADME, organism-based, Urine; parameters: dose 160 mg/kg, route oral; details: in vivo
Procedure, shortened: (§4)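 Water-loaded male Sprague-Dawley rats (HC/CFY, 175-200 g) fasted and without water for 18 h. Oral gavage of 2.5-160 mg/kg in 1% CMC with 0.1% Tween 80, then distilled water 2.5 mL/100 g po. Urine collected 6 h in metabolic cages, mean output in mL/6 h/kg bw. Unpaired Student t-test against vehicle; dose-response by linear regression.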

Rattus norvegicus [9] = assay: Mean potassium excretion in rats when compound administered at 80 mg/kg po and vehicle dosed at 297.03 umol/kg; type: ADME, organism-based; parameters: dose 80 mg/kg, route oral; details: in vivo
Procedure, shortened: (§5)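 Male Sprague-Dawley rats (HC/CFY, 175-200 g) fasted and water-deprived 18 h before and during the test. Dosed by gavage at 2.5-160 mg/kg in 1% carboxymethyl cellulose/0.1% Tween 80, 0.5 mL/100 g bw. Immediately hydrated with water (2.5 mL/100 g bw, po). Urine collected 6 h in metabolic cages; Na+ and K+ by flame photometry; mean mequiv/6 h/kg bw; nonpaired Student t-test.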

Rattus norvegicus [10] = assay: Mean sodium excretion in rats when compound administered at 20 mg/kg po and vehicle dosed at 74.26 umol/kg; type: ADME, organism-based; parameters: dose 20 mg/kg, route oral; details: in vivo; procedure, shortened: as §5
Rattus norvegicus [11] = assay: Mean urinary output in rats when compound administered at 0 mg/kg po and vehicle dosed at 0 umol/kg; type: ADME, organism-based, Urine; parameters: dose 0 mg/kg, route oral; details: in vivo; procedure, shortened: as §4
Rattus norvegicus [12] = assay: Mean sodium excretion in rats when compound administered at 2.5 mg/kg po and vehicle dosed at 9.28 umol/kg; type: ADME, organism-based; parameters: dose 2.5 mg/kg, route oral; details: in vivo; procedure, shortened: as §5
Rattus norvegicus [13] = assay: Mean sodium excretion in rats when compound administered at 10 mg/kg po and vehicle dosed at 37.13 umol/kg; type: ADME, organism-based; parameters: dose 10 mg/kg, route oral; details: in vivo; procedure, shortened: as §5
Rattus norvegicus [14] = assay: Mean urinary output in rats when compound administered at 20 mg/kg po and vehicle dosed at 74.26 umol/kg; type: ADME, organism-based, Urine; parameters: dose 20 mg/kg, route oral; details: in vivo; procedure, shortened: as §4
Rattus norvegicus [15] = assay: Urinary sodium 1 hr after the compound was administered 100 mg/kg po in rat; type: ADME, organism-based, Urine; parameters: dose 100 mg/kg, route oral; details: in vivo
Procedure, shortened: (§6)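 Onset and duration study in fasted, water-loaded male Sprague-Dawley rats housed two per metabolic cage, six pairs per group. Single oral dose given, then water 2.5 mL/100 g po. Urine volume and sodium (flame photometry) measured over 0-1, 1-2, 2-3, 3-4 and 4-6 h intervals. Mean values compared with vehicle by Student t-test.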

Rattus norvegicus [16] = assay: Mean potassium excretion in rats when compound administered at 20 mg/kg po and vehicle dosed at 74.26 umol/kg; type: ADME, organism-based; parameters: dose 20 mg/kg, route oral; details: in vivo; procedure, shortened: as §1
Rattus norvegicus [17] = assay: Urinary sodium 3h after the compound was administered 100 mg/kg po in rat; type: ADME, organism-based, Urine; parameters: dose 100 mg/kg, route oral; details: in vivo; procedure, shortened: as §6
Rattus norvegicus [18] = assay: Mean sodium excretion in rats when compound administered at 5 mg/kg po and vehicle dosed at 18.56 umol/kg; type: ADME, organism-based; parameters: dose 5 mg/kg, route oral; details: in vivo; procedure, shortened: as §5
Rattus norvegicus [19] = assay: Urinary sodium 2 hr after the compound was administered 100 mg/kg po in rat; type: ADME, organism-based, Urine; parameters: dose 100 mg/kg, route oral; details: in vivo; procedure, shortened: as §6
Rattus norvegicus [20] = assay: Mean potassium excretion in rats when compound administered at 160 mg/kg po and vehicle dosed at 594.07 umol/kg; type: ADME, organism-based; parameters: dose 160 mg/kg, route oral; details: in vivo; procedure, shortened: as §1
Rattus norvegicus [21] = assay: Mean Chlorine excretion in rats when compound administered at 80 mg/kg po and vehicle dosed at 297.03 umol/kg; type: ADME, organism-based; parameters: dose 80 mg/kg, route oral; details: in vivo; procedure, shortened: as §1
Rattus norvegicus [22] = assay: Mean urinary output in rats when compound administered at 80 mg/kg po and vehicle dosed at 297.03 umol/kg; type: ADME, organism-based, Urine; parameters: dose 80 mg/kg, route oral; details: in vivo; procedure, shortened: as §4
Rattus norvegicus [23] = assay: Mean urinary output in rats when compound administered at 40 mg/kg po and vehicle dosed at 148.52 umol/kg; type: ADME, organism-based, Urine; parameters: dose 40 mg/kg, route oral; details: in vivo; procedure, shortened: as §4
Rattus norvegicus [24] = assay: Volume of urine 4 hr after the compound was administered 100 mg/kg po in rat; type: ADME, organism-based; parameters: dose 100 mg/kg, route oral; details: in vivo; procedure, shortened: as §2
Rattus norvegicus [25] = assay: Mean urinary output in rats when compound administered at 5 mg/kg po and vehicle dosed at 18.56 umol/kg; type: ADME, organism-based, Urine; parameters: dose 5 mg/kg, route oral; details: in vivo; procedure, shortened: as §4
Rattus norvegicus [26] = assay: Mean sodium excretion in rats when compound administered at 160 mg/kg po and vehicle dosed at 594.07 umol/kg; type: ADME, organism-based; parameters: dose 160 mg/kg, route oral; details: in vivo; procedure, shortened: as §5
Rattus norvegicus [27] = assay: Mean urinary output in rats when compound administered at 2.5 mg/kg po and vehicle dosed at 9.28 umol/kg; type: ADME, organism-based, Urine; parameters: dose 2.5 mg/kg, route oral; details: in vivo; procedure, shortened: as §4
Rattus norvegicus [28] = assay: Mean potassium excretion in rats when compound administered at 5 mg/kg po and vehicle dosed at 18.56 umol/kg; type: ADME, organism-based; parameters: dose 5 mg/kg, route oral; details: in vivo; procedure, shortened: as §5
Rattus norvegicus [29] = assay: Dose required to produce an excretion of 2 mequiv of Na+/kg bw/6h vs control groups; type: functional; procedure, shortened: as §3
Rattus norvegicus [30] = assay: Mean sodium excretion in rats when compound administered at 0 mg/kg po and vehicle dosed at 0 umol/kg; type: ADME, organism-based; parameters: dose 0 mg/kg, route oral; details: in vivo; procedure, shortened: as §5
Rattus norvegicus [31] = assay: Mean sodium excretion in rats when compound administered at 80 mg/kg po and vehicle dosed at 297.03 umol/kg; type: ADME, organism-based; parameters: dose 80 mg/kg, route oral; details: in vivo; procedure, shortened: as §5
Rattus norvegicus [32] = assay: Volume of urine 6 hr after the compound was administered 100 mg/kg po in rat; type: ADME, organism-based; parameters: dose 100 mg/kg, route oral; details: in vivo; procedure, shortened: as §2
Rattus norvegicus [33] = assay: Urinary sodium 6 hr after the compound was administered 100 mg/kg po in rat; type: ADME, organism-based, Urine; parameters: dose 100 mg/kg, route oral; details: in vivo; procedure, shortened: as §6
Rattus norvegicus [34] = assay: Volume of urine 1 hr after the compound was administered 100 mg/kg po in rat; type: ADME, organism-based; parameters: dose 100 mg/kg, route oral; details: in vivo; procedure, shortened: as §2
Rattus norvegicus [35] = assay: Mean Chlorine excretion in rats when compound administered at 20 mg/kg po and vehicle dosed at 74.26 umol/kg; type: ADME, organism-based; parameters: dose 20 mg/kg, route oral; details: in vivo; procedure, shortened: as §1

In the case of `CCc1nc2c(nc1C)C(N)=NS(=O)(=O)N2CC`, the Cl- (Rattus norvegicus [1]) is reported as 1.21 m equiv 6hr-1 kg-1 (body weight)-1, the K (Rattus norvegicus [2]) is reported as 0.49 m equiv 6hr-1 kg-1 (body weight)-1 and the LD50 [3] is reported as 1840 mg/kg. For the same compound, the Urine volume (Rattus norvegicus [4]) was 5.52 mL, the K (Rattus norvegicus [5]) was 0.46 m equiv 6hr-1 kg-1 (body weight)-1 and the Na (Rattus norvegicus [6]) was 8.2. For the same compound, the ED200 (Rattus norvegicus [7]) was 87.61 mg/kg, the V (Rattus norvegicus [8]) was 74.26 ml 6hr-1 (kg of body weight)-1 and the K (Rattus norvegicus [9]) was 2.06 m equiv 6hr-1 kg-1 (body weight)-1. The Na (Rattus norvegicus [10]) was 1.7 m equiv 6hr-1 kg-1 (body weight)-1, the V (Rattus norvegicus [11]) was 21.96 ml 6hr-1 (kg of body weight)-1 and the Na (Rattus norvegicus [12]) was 0.45 m equiv 6hr-1 kg-1 (body weight)-1. For the same compound, the Na (Rattus norvegicus [13]) was 1.21 m equiv 6hr-1 kg-1 (body weight)-1, the V (Rattus norvegicus [14]) was 42.25 ml 6hr-1 (kg of body weight)-1 and the “Urinary Na+” value (Rattus norvegicus [15]) was 0.15 m equiv. The K (Rattus norvegicus [16]) was 0.63 m equiv 6hr-1 kg-1 (body weight)-1, the “Urinary Na+” value (Rattus norvegicus [17]) was 0.56 m equiv and the Na (Rattus norvegicus [18]) was 0.8 m equiv 6hr-1 kg-1 (body weight)-1. For the same compound, the “Urinary Na+” value (Rattus norvegicus [19]) was 0.67 m equiv, the K (Rattus norvegicus [20]) was 2.35 m equiv 6hr-1 kg-1 (body weight)-1 and the Cl- (Rattus norvegicus [21]) was 8.04 m equiv 6hr-1 kg-1 (body weight)-1. The V (Rattus norvegicus [22]) was 62.99 ml 6hr-1 (kg of body weight)-1, the V (Rattus norvegicus [23]) was 59.12 ml 6hr-1 (kg of body weight)-1 and the Urine volume (Rattus norvegicus [24]) was 2.71 mL. The V (Rattus norvegicus [25]) was 25.06 ml 6hr-1 (kg of body weight)-1, the Na (Rattus norvegicus [26]) was 6.14 m equiv 6hr-1 kg-1 (body weight)-1 and the V (Rattus norvegicus [27]) was 20.52 ml 6hr-1 (kg of body weight)-1. The K (Rattus norvegicus [28]) was 0.52 m equiv 6hr-1 kg-1 (body weight)-1, the ED2 (Rattus norvegicus [29]) was 14.62 mg/kg and the Na (Rattus norvegicus [30]) was 0.43 m equiv 6hr-1 kg-1 (body weight)-1. The Na (Rattus norvegicus [31]) was 5.1 m equiv 6hr-1 kg-1 (body weight)-1, the Urine volume (Rattus norvegicus [32]) was 1.99 mL and the “Urinary Na+” value (Rattus norvegicus [33]) was 0.16 m equiv. For the same compound, the Urine volume (Rattus norvegicus [34]) was 1.84 mL and the Cl- (Rattus norvegicus [35]) was 3.99 m equiv 6hr-1 kg-1 (body weight)-1.
